Assay outcomes as filed in PubChem.
Rows were chosen to be rich in hits. Some 1.6% of all compounds tested hit in one or more screens of this group.
TbMetRS inhib: T. brucei MetRS inhibitors, primary screen, biochemical, luminescence | methionyl-tRNA synthetase (Trypanosoma brucei brucei) | 360,000 tested, 0.4% active | purified T. brucei MetRS, ATP depletion, Kinase-Glo luminescence | inhibition, % at 11.9 µM;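 active means inhibition above a per-plate cutoff of the control wells' mean inhibition plus 3 SD, cut at about 5.5% in these data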;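 further: 0% = DMSO wells median and 100% = median of wells with control inhibitor compound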
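Material: parasite MetRS enzyme / Replication: singlicate, one well per compound / Signal: luminescence of leftover ATP / Schedule: 2 h aminoacylation at 25 °C after 15 min preincubation / Medium: HEPES-MgCl2-KCl buffer plus DTT, spermine, BSA, pyrophosphatase / Doses: 11.9 µM single point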
UBC9 SUMO inh: inhibitors of in vitro SUMOylation cascade, primary screen, biochemical, HTRF, uHTS; inhibition, % at 35 µM; AID 2006, 2009; SUMO-conjugating enzyme UBC9 (Homo sapiens), P63279; 290,000 tested, 0.36% active; HTRF SUMOylation assay, SAE1/SAE2 + UBC9; in the data active means inhibition above about 50%, passing the limit was not always enough
NCF1 inh: p47phox/p22phox peptide binding inhibitors, primary screen, biochemical, uHTS, NADPH oxidase regulatory subunit. 220,000 tested, 0.53% active. Neutrophil cytosol factor 1 (Homo sapiens), P14598. AID 1274, 2008. fluorescence polarization, 2 h. inhibition, % at 24.7 µM;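 further: 0% = p47phox with labelled peptide and 100% = labelled peptide alone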
p97 ATPase inh: inhibitors of human p97 ATPase, primary screen, biochemical. recombinant p97 ATPase, Kinase-Glo ATP luminescence, 3 h. inhibition, % at 8 µM. 220,000 tested, 0.42% active; in the data active means inhibition above about 15%;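 further: 0% = DMSO vehicle and 100% = wells lacking enzyme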
Target sequence (P55072 whole entry, looked up): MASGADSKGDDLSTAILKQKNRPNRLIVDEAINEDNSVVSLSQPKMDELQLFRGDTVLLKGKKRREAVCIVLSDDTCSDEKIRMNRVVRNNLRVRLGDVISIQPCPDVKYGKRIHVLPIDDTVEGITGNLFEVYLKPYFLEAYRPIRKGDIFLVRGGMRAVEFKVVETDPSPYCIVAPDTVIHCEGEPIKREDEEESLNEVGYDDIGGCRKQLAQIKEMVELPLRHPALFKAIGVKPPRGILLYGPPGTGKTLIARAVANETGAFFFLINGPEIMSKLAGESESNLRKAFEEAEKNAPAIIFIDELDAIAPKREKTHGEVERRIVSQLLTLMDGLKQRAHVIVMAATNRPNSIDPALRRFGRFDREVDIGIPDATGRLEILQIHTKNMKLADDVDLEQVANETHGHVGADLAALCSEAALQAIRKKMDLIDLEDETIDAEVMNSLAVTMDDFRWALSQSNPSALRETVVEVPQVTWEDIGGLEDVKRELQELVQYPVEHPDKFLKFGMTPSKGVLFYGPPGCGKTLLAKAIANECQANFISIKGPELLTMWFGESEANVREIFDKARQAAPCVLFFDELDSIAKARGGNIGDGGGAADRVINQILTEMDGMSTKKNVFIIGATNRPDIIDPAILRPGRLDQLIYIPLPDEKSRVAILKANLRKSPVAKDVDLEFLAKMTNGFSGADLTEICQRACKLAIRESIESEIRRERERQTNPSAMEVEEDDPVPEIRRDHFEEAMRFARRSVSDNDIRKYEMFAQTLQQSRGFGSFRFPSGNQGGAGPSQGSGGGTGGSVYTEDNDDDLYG
14-3-3 Bad inh: inhibitors of 14-3-3 zeta/Bad binding, primary screen, biochemical, TR-FRET, bovine 14-3-3 zeta; 14-3-3 protein zeta/delta (Bos taurus), P63103; TR-FRET 14-3-3zeta/Dy647-pBad peptide displacement, 1 h; inhibition, % at 21.7 µM; 220,000 tested, 0.71% active; AID 781, 2007;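 active means inhibition above about 70%, limit read from the data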;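 further: 0% = full 14-3-3 plus peptide FRET controls and 100% = background without 14-3-3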
eIF4E 4G PPI: eIF4E–eIF4G protein interaction inhibitors, primary screen, biochemical, uHTS, TR-FRET, eIF4GI fragment; 220,000 tested, 0.37% active; inhibition, % at 21.7 µM; AID 782, 2007; TR-FRET eIF4E-eIF4GI(517-606) binding, 2 h;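 further: 0% = full FRET control wells and 100% = background wells lacking eIF4GI fragment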
p97 inh conf: p97 ATPase inhibitors, retest, confirmation, biochemical. recombinant p97 ATPase, Kinase-Glo ATP luminescence. 760 tested, 44% active. shares compounds with p97 ATPase inh. inhibition, % at 8 µM. AID 1517, 2009;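 active means percent inhibition of p97 ATPase above a set limit, the primary screen's mean plus 3 SD, cut at about 15% in these data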;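 further: 0% = DMSO wells and 100% = wells lacking p97 protein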
* hit, by the source's call.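 How the source made its calls, unless noted: active means inhibition above about 30% (limit read from the data); inactive means the rest.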

Screening Cn1c(=NC(=O)CCl)sc2ccccc21 returned TbMetRS inhib -0.2, UBC9 SUMO inh -0.3, NCF1 inh -7.9, p97 ATPase inh 20.3*, 14-3-3 Bad inh 6.2, eIF4E 4G PPI -17.3 and p97 inh conf 21.7*.
COc1ccc(CC(=O)Nc2cc(S(=O)(=O)Nc3ccc(OC)cc3)ccc2OC)cc1 was read as TbMetRS inhib -0.2.
`NS(=O)(=O)c1ccc(CCNCc2ccccc2OCc2ccc(Cl)cc2)cc1` gave TbMetRS inhib -0.9 and UBC9 SUMO inh -3.0.
Cc1ccnc(NC(=O)c2ccc(Br)s2)c1 was read as TbMetRS inhib -0.8 and UBC9 SUMO inh 5.6.
`C[C@H]1CN([C@@H](C)CO)C(=O)CCCn2nncc2CO[C@@H]1CN(C)S(=O)(=O)c1ccc(-c2ccccc2)cc1` gave TbMetRS inhib -0.3.
`Cc1ccc2[nH]c3c(N4CCN(Cc5ccc6c(c5)OCO6)CC4)ncnc3c2c1` gave UBC9 SUMO inh 3.9, NCF1 inh 1.4, p97 ATPase inh 0.8, 14-3-3 Bad inh -5.8 and eIF4E 4G PPI 4.1.
`O=C(CCCCC(=O)Nc1ccc(F)cc1)Nc1ccc(F)cc1` gave TbMetRS inhib 0.3 and UBC9 SUMO inh 7.9.
For NC(=S)N/N=C/c1coc2ccc(O)cc2c1=O the results were TbMetRS inhib -0.6, UBC9 SUMO inh -0.5, NCF1 inh -6.2, p97 ATPase inh 15.4*, 14-3-3 Bad inh -6.9, eIF4E 4G PPI 2.7 and p97 inh conf 11.2.
Screening CCC(NC(=O)Nc1ccc(O)cc1)(C(F)(F)F)C(F)(F)F returned TbMetRS inhib 1.0, UBC9 SUMO inh 50.1, NCF1 inh -0.2, p97 ATPase inh 36.9*, 14-3-3 Bad inh 11.1, eIF4E 4G PPI -2.4 and p97 inh conf 5.3.
For O=C(NC1CCCCC1)C(c1ccncc1)N(C(=O)c1csnn1)c1ccccc1 (centres undefined) the results were TbMetRS inhib -0.7 and UBC9 SUMO inh 2.8.
COc1cccc(C(=O)NC2=NCCS2)c1 was read as TbMetRS inhib -1.5, UBC9 SUMO inh 21.2, NCF1 inh -19.0, p97 ATPase inh -2.2, 14-3-3 Bad inh -7.3 and eIF4E 4G PPI -6.7.
`COC(=O)c1ccc(N)cc1O` gave TbMetRS inhib -1.1, UBC9 SUMO inh 8.3, NCF1 inh -5.5, p97 ATPase inh -2.4, 14-3-3 Bad inh 0.8 and eIF4E 4G PPI -0.2.
For O=C(O)CSc1c(-c2ccccc2)[nH]c2ccccc12 the results were TbMetRS inhib -0.4, UBC9 SUMO inh 7.7, NCF1 inh 5.0, p97 ATPase inh 15.5*, 14-3-3 Bad inh 4.4, eIF4E 4G PPI -2.2 and p97 inh conf 16.7*.
Screening Cc1cc(NC(=O)c2ccc3c(c2)OCCO3)ccc1NC(=O)c1cc2ccccc2o1 returned TbMetRS inhib 0.0, UBC9 SUMO inh 22.9, NCF1 inh -9.2, p97 ATPase inh 16.4*, 14-3-3 Bad inh 5.0, eIF4E 4G PPI 0.3 and p97 inh conf 15.2*.
`COc1cc(OC)cc(C(=O)NNC(=S)Nc2ccc(S(N)(=O)=O)cc2)c1` gave TbMetRS inhib -0.7, UBC9 SUMO inh -4.5, NCF1 inh -1.6, p97 ATPase inh 20.6*, 14-3-3 Bad inh -18.6, eIF4E 4G PPI -6.6 and p97 inh conf 24.8*.
Screening COc1cc2c(cc1OC)CN(C(=O)CSc1nc3[nH]ncc3c(=O)n1-c1ccccc1)CC2 returned UBC9 SUMO inh 20.0, NCF1 inh 2.4, p97 ATPase inh 20.0*, 14-3-3 Bad inh 0.6, eIF4E 4G PPI 3.4 and p97 inh conf 11.9.
